According to publication PMC12744579 (Nanotechnology, Science and Applications, 2025):

Assays:
[1] = In vivo oral gavage study, blood; parameters: species or system New Zealand White rabbits; conditions: male rabbits, 60 g HED
In short: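 Male adult New Zealand White rabbits (3.0 ± 0.3 kg) on high-fibre diet, fasted ~16 h, stratified by body weight, n=6/group. Free or pea-protein-nanoparticle-encapsulated test compound was given by oral gavage at 60 g per 70 kg adult HED, scaled by rabbit body-surface-area factors to an individual per-kg dose. Marginal ear vein blood was sampled pre-dose to 24 h (11 time-points); BHB was measured by assay kit.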

rats = conditions: 14 to 21 g/kg bw/day; cited from earlier work

With `C[C@@H](O)CC(=O)OCC(O)CO` (stereo partly drawn) [KM, (R)-3-hydroxybutyrate monoglyceride] the “[BHB]max” value [1] was 1.33 mmol/L, the MRT ([1]; blood BHB) was 6.60 h and the Tmax ([1]; blood BHB) was 0.75 h. For the same compound, the “systemic toxicity in vivo” value (rats) was “no systemic toxicity”.
